# In PMC8600527 (ACS Omega, 2021):
# Columns and labels:
# [1] = tested on: carrageenan-induced paw edema; experiment: Carrageenan-induced paw edema in mice; type: in vivo, Balb/c mice; settings: 1 mg/kg; paw volume 0 h vs 10 h
# How it was run: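 Female Balb/c mice were fasted overnight and dosed orally with test compound at 1, 2 or 5 mg/kg (n = 5 per group). 1% carrageenan in PBS was injected subplantar into the left hind paw. Paw volume was read by plethysmometer at 1, 3, 6, 8 and 10 h. % inhibition was calculated from edema volume in control vs treated groups.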
# macrophage phagocytosis = experiment: Macrophage phagocytosis by the carbon clearance method; type: in vivo, Balb/C mice (Mus musculus); settings: mice, 1 mg/kg
# How it was run: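 Mice received saline, test compound (1, 2, 5 mg/kg) or dexamethasone (1 mg/kg) as reference. On day 6, carbon ink suspension was injected via the tail vein. Retro-orbital blood was taken at 0 and 30 min, lysed in 0.1% sodium carbonate, and read at 675 nm. Phagocytic index was derived from OD change between the two times (n = 5).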
smiles,measurement,setting,value
C[C@@H]1C[C@H]2[C@@H]3CCC4=CC(=O)C=C[C@]4(C)[C@@]3(F)[C@@H](O)C[C@]2(C)[C@@]1(O)C(=O)CO [dexamethasone],percentage inhibition of paw edema,[1],88.5%
same,phagocytic index,macrophage phagocytosis,0.038 ± 0.002
